# Activity calls are given as the source filed them. The calls are words filed in the database; no cut-off is given here.
# How the values were obtained:
# [1] = tested on: Plasmodium falciparum; assay: Antimalarial activity against Plasmodium falciparum 3D7 assessed as reduction in parasite growth measured after 72 hrs by Monash assay based fluorescence analysis; type: functional, organism-based; conditions: 3D7, 72 h
# In short: (§1)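 Asynchronous P. falciparum cultures were grown continuously in complete RPMI with 25 mM HEPES, 0.5% Albumax II, 0.37 mM hypoxanthine and 2.0 g/l bicarbonate. They were exposed to serially diluted compound for 72 h. Controls were DMSO (0.01%) and a reference positive control. Fluorescence was read after 2 h in the dark at room temperature. IC50 is mean SEM from technical duplicate or triplicate, at least three biological replicates.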
# [2] = tested on: Plasmodium falciparum 3D7; assay: (§2) Binding affinity to Plasmodium falciparum 3D7 AMA1 (104 to 438 residues) expressed in Escherichia coli BL21(DE3) by surface plasmon resonance assay
# [3] = Metabolic stability in mouse liver microsomes assessed as intrinsic clearance at 1 uM measured per mg protein for 60 mins in presence of NADPH regenerating system by LC-MS analysis; type: ADME, Microsome; conditions: read-out: CLH
# In short: (§3)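 Compound was incubated at 37 °C with liver microsomes at 0.4 mg/mL protein. The reaction was started with an NADPH-regenerating system and quenched at time points over 60 min with acetonitrile containing diazepam as internal standard. No-NADPH controls were quenched at 2, 30 and 60 min.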
# [4] = Metabolic stability in mouse liver microsomes assessed as half-life at 1 uM measured for 60 mins in presence of NADPH regenerating system by LC-MS analysis; type: ADME, Microsome; in short: as §3
# [5] = Kinetic solubility of the compound at pH 2 measured after 30 mins by nephelometry; type: physicochemical; conditions: buffer, read-out: Kinetic_solubility
# In short: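 Compound in DMSO was spiked into 0.01 M HCl (pH ~2.0) at a final DMSO of 1%. After 30 min, nephelometry gave a solubility range.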
# [6] = Metabolic stability in human liver microsomes assessed as half-life at 1 uM measured for 60 mins in presence of NADPH regenerating system by LC-MS analysis; type: ADME, Microsome; in short: as §3
# [7] = tested on: Plasmodium falciparum; assay: Antimalarial activity against artemisinin-resistant Plasmodium falciparum Cam3.II^C580Y expressing K13 mutant assessed as reduction in parasite growth measured after 72 hrs by Monash assay based fluorescence analysis; type: functional, organism-based
# In short: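 Asynchronous culture, 72 h compound exposure. Compounds prepared at […] (twice the top concentration) in complete RPMI (25 mM HEPES, 0.5% Albumax II, 0.37 mM hypoxanthine, sodium bicarbonate), then serially diluted. Fluorescence read after 2 h room-temperature dark incubation. Negative control 0.01% DMSO. IC50 as mean SEM, n ≥ 3 biological replicates, each in technical duplicate or triplicate.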
# [8] = Kinetic solubility of the compound at pH 6.5 measured after 30 mins by nephelometry; conditions: buffer, read-out: Kinetic_solubility
# [9] = Selectivity index, ratio of IC50 for cytotoxicity against human HEK293 cells to antiplasmodial activity against Plasmodium falciparum 3D7; type: toxicity, cell-based; conditions: read-out: Ratio IC50
# [10] = tested on: HEK293; assay: Cytotoxicity against human HEK293 cells assessed as reduction in cell viability at 50 uM measured after 24 hrs by MTT assay; conditions: hek293, 24 h
# [11] = tested on: Plasmodium falciparum; assay: Antimalarial activity against artemisinin-sensitive Plasmodium falciparum Cam3.II^rev expressing wild type K13 assessed as reduction in parasite growth measured after 72 hrs by Monash assay based fluorescence analysis; type: functional, organism-based; in short: as §1
# [12] = Metabolic stability in human liver microsomes assessed as intrinsic clearance at 1 uM measured per mg protein after 60 mins in presence of NADPH regenerating system by LC-MS analysis; type: ADME, Microsome; conditions: read-out: CLH; in short: as §3
# [13] = as §2
# [14] = tested on: Plasmodium falciparum; assay: Antimalarial activity against synchronous ring stage of Plasmodium falciparum 3D7 assessed as parasite growth inhibition incubated for 72 hrs by Griffith assay based fluorescence analysis; type: functional, organism-based; conditions: 3D7, 72 h
# In short: (§4)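 22-point dose-response, 3 per log, final 40 µM top, 0.4% DMSO. 72 h at 37 °C under 90% N2/5% CO2/5% O2. DAPI stain, confocal imaging. IC50 from 4-parameter fit normalised to in-plate puromycin and DMSO controls.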
# [15] = tested on: Plasmodium falciparum; assay: Selectivity index, ratio of IC50 for antimalarial activity against PfATP4 inhibitor SJ557733-resistant Plasmodium falciparum Dd2 to IC50 of antimalarial activity against Plasmodium falciparum Dd2; type: functional
# [16] = tested on: Plasmodium falciparum; assay: Antiplasmodial activity against PfATP4 inhibitor SJ557733-resistant Plasmodium falciparum Dd2 assessed as reduction in parasite growth incubated for 72 hrs by Griffith assay based fluorescence analysis; type: functional, organism-based; conditions: Dd2, 72 h; in short: as §4
# [17] = Selectivity index, ratio of IC50 for antimalarial activity against Plasmodium falciparum Dd2 to IC50 of antimalarial activity against Plasmodium falciparum 3D7; type: functional
# [18] = tested on: Plasmodium falciparum; assay: Antimalarial activity against synchronous ring stage of Plasmodium falciparum Dd2 assessed as parasite growth inhibition incubated for 72 hrs by Griffith assay based fluorescence analysis; type: functional, organism-based; conditions: Dd2, 72 h; in short: as §4
compound,measurement,setting,value
Nc1nc2ccccc2n1-c1cccc2ccoc12,IC50,[1],> 500 nM
Nc1nc2ccccc2n1-c1cccc(O)c1,Activity,[2],inactive
same,IC50,[1],> 500 nM
Nc1nc2ccccc2n1-c1ccncc1O,IC50,[1],> 500 nM
Cc1cccc(O)c1-n1c(N)nc2ccccc21,IC50,[1],135 nM
CCNc1nc2ccccc2n1-c1ccccc1O,IC50,[1],> 500 nM
COc1cccc(O)c1-n1c(N)nc2ccccc21,IC50,[1],183 nM
Nc1ncccc1-c1ccccc1O,IC50,[1],> 500 nM
Oc1ccccc1-n1c(NCC2CC2)nc2ccccc21,IC50,[1],> 500 nM
COc1cccc(-n2c(N)nc3ccccc32)c1,Activity,[2],inactive
same,IC50,[1],> 500 nM
COc1ccc(-n2c(N)nc3ccccc32)c(O)c1,microsomal CLint at 1 µM,[3],271 µL/min/mg
same,half-life at 1 µM,[4],6 min
same,solubility kinetic at 0.5 h,[5],> 100 µg/mL
same,half-life at 1 µM,[6],124 min
same,IC50,[7],168 nM
same,solubility kinetic at 0.5 h,[8],50 µg/mL
same,selectivity ratio,[9],> 1000
same,IC50,[1],43 nM
same,Activity,[10],Non-Toxic
same,IC50,[11],212 nM
same,microsomal CLint at 1 µM,[12],14 µL/min/mg
Nc1cc(N)cc(-c2nc3ccccc3[nH]2)c1,Kd,[13],100 µM
Nc1nc2ccccc2n1-c1cccnc1O,IC50,[1],> 500 nM
Oc1ccccc1-n1c(NCC2CCCCC2)nc2ccccc21,IC50,[1],224 nM
Nc1nc2ccccc2n1-c1ccc(O)cc1,Activity,[2],inactive
same,IC50,[1],> 500 nM
Nc1cccc(-c2nc3ccccc3[nH]2)c1,Kd,[13],500 µM
Cc1ccc(-n2c(N)nc3ccccc32)c(O)c1,microsomal CLint at 1 µM,[3],97 µL/min/mg
same,IC50,[14],13.5 nM
same,Ratio IC50,[15],0.5
same,half-life at 1 µM,[4],18 min
same,IC50,[16],17.5 nM
same,solubility kinetic at 0.5 h,[5],> 100 µg/mL
same,half-life at 1 µM,[6],162 min
same,IC50,[7],81 nM
same,solubility kinetic at 0.5 h,[8],25 µg/mL
same,Ratio IC50,[17],2.3
same,selectivity ratio,[9],> 1000
same,IC50,[18],31.7 nM
same,IC50,[1],42 nM
same,Activity,[10],Non-Toxic
same,IC50,[11],140 nM
same,microsomal CLint at 1 µM,[12],11 µL/min/mg
Oc1ccccc1-n1c(NCc2ccccc2)nc2ccccc21,IC50,[1],> 500 nM
Nc1nc2ccccc2n1-c1cc(Cl)ccc1O,IC50,[1],162 nM
Cc1ccc(O)c(-n2c(N)nc3ccccc32)c1,IC50,[1],56 nM
CC(C)Nc1nc2ccccc2n1-c1ccccc1O,IC50,[1],> 500 nM
C[C@H]1[C@@H](O)O[C@@H]2O[C@@]3(C)CC[C@H]4[C@H](C)CC[C@@H]1[C@@]24OO3 [ARTENIMOL],IC50,[14],0.4 nM
same,Ratio IC50,[17],1.3
same,IC50,[18],0.6 nM
same,IC50,[1],2 nM
Nc1nc2cccnc2n1-c1ccccc1O,IC50,[1],> 500 nM
Nc1nc2ccccc2n1CCO,IC50,[1],> 500 nM
COc1ccc(C[C@H](N)C(=O)N[C@H]2[C@@H](O)[C@H](n3cnc4c(N(C)C)ncnc43)O[C@@H]2CO)cc1 [PUROMYCIN],IC50,[14],149 nM
same,Ratio IC50,[17],0.8
same,IC50,[18],114 nM
Nc1nc2ccccc2n1-c1c(O)cccc1Cl,IC50,[1],> 500 nM
Nc1nc2ccccc2n1-c1ccccc1O,microsomal CLint at 1 µM,[3],22 µL/min/mg
same,IC50,[14],22.2 nM
same,Ratio IC50,[15],0.5
same,Activity,[2],inactive
same,half-life at 1 µM,[4],78 min
same,IC50,[16],46 nM
same,solubility kinetic at 0.5 h,[5],> 100 µg/mL
same,half-life at 1 µM,[6],> 255 min
same,IC50,[7],264 nM
same,solubility kinetic at 0.5 h,[8],> 100 µg/mL
same,Ratio IC50,[17],4.4
same,selectivity ratio,[9],> 1000
same,IC50,[18],97.3 nM
same,IC50,[1],77 nM
same,Activity,[10],Non-Toxic
same,IC50,[11],350 nM
same,microsomal CLint at 1 µM,[12],< 7 µL/min/mg
Nc1ccccc1-n1c(O)nc2ccccc21,IC50,[1],> 500 nM
Nc1nn(-c2ccccc2O)c2ccccc12,IC50,[1],> 500 nM
Nc1nccnc1-c1ccccc1O,IC50,[1],> 500 nM
Nc1ccccc1-n1c(N)nc2ccccc21,Activity,[2],inactive
same,IC50,[1],> 500 nM
COc1cccc(-n2c(N)nc3ccccc32)c1O,IC50,[1],55 nM
N#Cc1ccc(-n2c(N)nc3ccccc32)cc1,Activity,[2],inactive
same,IC50,[1],> 500 nM

# From ChEMBL document CHEMBL4837227, “Discovery and development of 2-aminobenzimidazoles as potent antimalarials” (Eur J Med Chem, 2021)
